ChEMBL document CHEMBL4118021, “Studies of TAK1-centered polypharmacology with novel covalent TAK1 inhibitors” (Bioorg Med Chem, 2017)
Activity calls are given as the source filed them. No cut-off for these calls is given here.

Experiments:
Type in all cases: cell-based
[1] = target: T1, Serine/threonine-protein kinase Nek9 (Homo sapiens) (UniProt Q8TD19); test: Binding affinity to NEK9 in human NCI-H23 cells at 1 uM by mass spectrometry based pull down assay
T1 sequence (whole entry): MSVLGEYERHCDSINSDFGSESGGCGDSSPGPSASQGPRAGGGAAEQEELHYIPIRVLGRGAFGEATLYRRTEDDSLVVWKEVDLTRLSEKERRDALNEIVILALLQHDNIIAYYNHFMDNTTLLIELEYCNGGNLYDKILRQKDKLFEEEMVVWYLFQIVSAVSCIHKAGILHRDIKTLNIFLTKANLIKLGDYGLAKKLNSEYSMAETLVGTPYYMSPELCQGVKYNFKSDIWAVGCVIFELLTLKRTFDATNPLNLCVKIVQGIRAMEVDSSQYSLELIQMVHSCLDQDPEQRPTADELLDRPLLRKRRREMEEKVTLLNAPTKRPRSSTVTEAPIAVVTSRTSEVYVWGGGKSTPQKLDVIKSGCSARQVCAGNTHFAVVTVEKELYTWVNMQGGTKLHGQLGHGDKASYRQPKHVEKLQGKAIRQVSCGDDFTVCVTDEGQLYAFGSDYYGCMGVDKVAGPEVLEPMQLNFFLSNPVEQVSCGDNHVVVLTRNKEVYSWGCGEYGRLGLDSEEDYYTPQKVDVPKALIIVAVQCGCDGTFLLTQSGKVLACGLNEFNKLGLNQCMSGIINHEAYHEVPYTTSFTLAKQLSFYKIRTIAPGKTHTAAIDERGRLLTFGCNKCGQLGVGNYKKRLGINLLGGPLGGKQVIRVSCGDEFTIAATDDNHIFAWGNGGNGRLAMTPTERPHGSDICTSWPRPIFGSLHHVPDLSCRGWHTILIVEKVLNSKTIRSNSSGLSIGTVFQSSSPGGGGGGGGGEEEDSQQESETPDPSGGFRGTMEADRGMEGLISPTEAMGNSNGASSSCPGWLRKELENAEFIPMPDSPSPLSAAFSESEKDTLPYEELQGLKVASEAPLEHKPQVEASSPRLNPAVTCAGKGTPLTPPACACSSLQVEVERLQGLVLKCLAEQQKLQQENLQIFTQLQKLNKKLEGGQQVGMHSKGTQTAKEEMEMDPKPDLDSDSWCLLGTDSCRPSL

[2] = target: Thioredoxin-related transmembrane protein 1 (Homo sapiens) (UniProt Q9H3N1); test: Binding affinity to TMX1 in human NCI-H358 cells at 1 uM by mass spectrometry based pull down assay
Sequence of Thioredoxin-related transmembrane protein 1 (Homo sapiens) (Q9H3N1 whole entry): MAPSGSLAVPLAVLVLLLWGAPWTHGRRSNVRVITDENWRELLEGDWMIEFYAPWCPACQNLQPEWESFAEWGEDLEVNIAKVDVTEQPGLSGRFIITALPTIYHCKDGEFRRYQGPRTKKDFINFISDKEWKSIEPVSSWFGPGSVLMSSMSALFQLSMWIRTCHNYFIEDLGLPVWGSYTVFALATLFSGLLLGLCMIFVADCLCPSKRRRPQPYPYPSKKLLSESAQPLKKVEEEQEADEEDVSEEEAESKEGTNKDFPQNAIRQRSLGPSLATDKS

[3] = target: ADP-ribosylation factor-like protein 2 (Homo sapiens) (UniProt P36404); test: Binding affinity to ARL2 in human NCI-H358 cells at 1 uM by mass spectrometry based pull down assay
Sequence of ADP-ribosylation factor-like protein 2 (Homo sapiens) (P36404 whole entry): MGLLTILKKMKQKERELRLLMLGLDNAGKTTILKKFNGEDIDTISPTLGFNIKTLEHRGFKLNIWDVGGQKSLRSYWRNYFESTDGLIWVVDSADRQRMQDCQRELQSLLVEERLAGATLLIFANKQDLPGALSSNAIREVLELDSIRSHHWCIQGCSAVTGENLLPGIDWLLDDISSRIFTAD

[4] = target: Glycogen synthase kinase-3 beta (Homo sapiens) (UniProt P49841); test: Binding affinity to GSK3B in human NCI-H23 cells at 1 uM by mass spectrometry based pull down assay
Sequence of Glycogen synthase kinase-3 beta (Homo sapiens) (P49841 whole entry, looked up): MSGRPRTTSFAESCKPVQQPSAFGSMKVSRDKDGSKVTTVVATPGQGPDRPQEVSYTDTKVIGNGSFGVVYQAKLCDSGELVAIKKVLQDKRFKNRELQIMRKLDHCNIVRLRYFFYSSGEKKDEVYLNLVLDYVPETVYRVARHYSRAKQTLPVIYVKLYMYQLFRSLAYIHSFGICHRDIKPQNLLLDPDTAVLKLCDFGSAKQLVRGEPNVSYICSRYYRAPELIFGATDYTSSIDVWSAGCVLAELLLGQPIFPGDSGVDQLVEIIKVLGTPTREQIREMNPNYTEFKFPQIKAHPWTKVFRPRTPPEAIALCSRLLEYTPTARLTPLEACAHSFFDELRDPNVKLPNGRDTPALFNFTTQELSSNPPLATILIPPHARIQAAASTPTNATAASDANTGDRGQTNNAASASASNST

[5] = target: Aldehyde dehydrogenase family 16 member A1 (Homo sapiens) (UniProt Q8IZ83); test: Binding affinity to ALDH16A1 in human NCI-H358 cells at 1 uM by mass spectrometry based pull down assay
Sequence of Aldehyde dehydrogenase family 16 member A1 (Homo sapiens) (Q8IZ83 whole entry): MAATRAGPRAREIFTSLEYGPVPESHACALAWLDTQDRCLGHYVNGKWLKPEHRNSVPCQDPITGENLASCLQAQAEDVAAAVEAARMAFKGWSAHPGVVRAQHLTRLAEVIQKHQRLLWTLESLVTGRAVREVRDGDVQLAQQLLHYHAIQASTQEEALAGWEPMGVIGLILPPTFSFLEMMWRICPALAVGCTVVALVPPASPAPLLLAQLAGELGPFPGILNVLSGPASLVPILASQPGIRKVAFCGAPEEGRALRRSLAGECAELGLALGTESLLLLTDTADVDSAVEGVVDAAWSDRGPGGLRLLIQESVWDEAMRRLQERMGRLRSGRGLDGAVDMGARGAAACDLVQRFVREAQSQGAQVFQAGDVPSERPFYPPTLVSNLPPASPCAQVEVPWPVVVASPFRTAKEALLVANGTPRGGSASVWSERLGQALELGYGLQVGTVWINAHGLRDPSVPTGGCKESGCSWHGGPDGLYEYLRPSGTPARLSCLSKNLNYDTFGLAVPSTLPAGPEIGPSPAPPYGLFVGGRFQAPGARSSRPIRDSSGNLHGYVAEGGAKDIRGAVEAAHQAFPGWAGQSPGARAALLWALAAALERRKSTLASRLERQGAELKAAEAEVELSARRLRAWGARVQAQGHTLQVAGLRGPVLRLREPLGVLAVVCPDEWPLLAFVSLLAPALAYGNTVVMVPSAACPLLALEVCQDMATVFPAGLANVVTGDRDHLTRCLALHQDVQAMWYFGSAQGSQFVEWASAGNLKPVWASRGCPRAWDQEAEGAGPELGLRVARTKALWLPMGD
Outline: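 NCI-H23 or NCI-H358 cells were grown and lysed. Lysates were incubated overnight at 4 °C with 1 μM biotinylated covalent probe or DMSO, then pulled down on streptavidin beads. Proteins were run on polyacrylamide gels and stained with Coomassie. Bands were excised, digested and identified by mass spectrometry.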

[6] = target: Peroxiredoxin-6 (Homo sapiens) (UniProt P30041); test: Binding affinity to PRDX6 in human NCI-H23 cells at 1 uM by mass spectrometry based pull down assay
Sequence of Peroxiredoxin-6 (Homo sapiens) (P30041 whole entry): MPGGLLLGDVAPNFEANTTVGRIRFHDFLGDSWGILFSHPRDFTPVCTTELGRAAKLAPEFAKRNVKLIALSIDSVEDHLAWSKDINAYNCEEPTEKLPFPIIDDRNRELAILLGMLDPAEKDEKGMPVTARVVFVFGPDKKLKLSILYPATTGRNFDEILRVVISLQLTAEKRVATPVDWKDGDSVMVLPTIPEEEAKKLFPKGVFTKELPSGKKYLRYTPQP

[7] = target: Leucine-rich repeat-containing protein 15 (Homo sapiens) (UniProt Q8TF66); test: Binding affinity to LRRC15 in human NCI-H23 cells at 1 uM by mass spectrometry based pull down assay
Sequence of Leucine-rich repeat-containing protein 15 (Homo sapiens) (Q8TF66 whole entry): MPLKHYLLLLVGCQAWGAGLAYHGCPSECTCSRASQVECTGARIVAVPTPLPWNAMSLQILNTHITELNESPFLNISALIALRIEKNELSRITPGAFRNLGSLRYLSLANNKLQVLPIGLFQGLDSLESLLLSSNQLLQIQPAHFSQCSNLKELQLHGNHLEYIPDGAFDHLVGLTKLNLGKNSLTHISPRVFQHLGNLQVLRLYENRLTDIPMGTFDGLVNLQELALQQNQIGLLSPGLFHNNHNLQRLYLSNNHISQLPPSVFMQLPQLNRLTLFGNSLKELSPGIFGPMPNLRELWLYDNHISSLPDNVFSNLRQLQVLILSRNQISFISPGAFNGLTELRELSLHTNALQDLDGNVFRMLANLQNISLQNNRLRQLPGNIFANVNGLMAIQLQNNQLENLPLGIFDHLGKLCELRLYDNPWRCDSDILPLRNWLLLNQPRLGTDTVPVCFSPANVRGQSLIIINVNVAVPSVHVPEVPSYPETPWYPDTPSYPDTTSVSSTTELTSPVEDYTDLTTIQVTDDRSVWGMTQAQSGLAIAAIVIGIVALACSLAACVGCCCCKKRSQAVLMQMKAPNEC

[8] = target: F-actin-capping protein subunit beta (Homo sapiens) (UniProt P47756); test: Binding affinity to CAPZB in human NCI-H23 cells at 1 uM by mass spectrometry based pull down assay
Sequence of F-actin-capping protein subunit beta (Homo sapiens) (P47756 whole entry): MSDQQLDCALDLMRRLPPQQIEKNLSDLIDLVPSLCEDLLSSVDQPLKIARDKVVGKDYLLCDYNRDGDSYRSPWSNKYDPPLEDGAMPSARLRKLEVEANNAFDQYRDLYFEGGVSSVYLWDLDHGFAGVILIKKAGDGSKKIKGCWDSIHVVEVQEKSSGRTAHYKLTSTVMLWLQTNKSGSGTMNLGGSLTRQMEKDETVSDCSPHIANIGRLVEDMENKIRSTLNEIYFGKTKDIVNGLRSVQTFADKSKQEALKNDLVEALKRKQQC

[9] = target: ATP-dependent 6-phosphofructokinase, muscle type (Homo sapiens) (UniProt P08237); test: Binding affinity to PFKM in human NCI-H23 cells at 1 uM by mass spectrometry based pull down assay
Sequence of ATP-dependent 6-phosphofructokinase, muscle type (Homo sapiens) (P08237 whole entry): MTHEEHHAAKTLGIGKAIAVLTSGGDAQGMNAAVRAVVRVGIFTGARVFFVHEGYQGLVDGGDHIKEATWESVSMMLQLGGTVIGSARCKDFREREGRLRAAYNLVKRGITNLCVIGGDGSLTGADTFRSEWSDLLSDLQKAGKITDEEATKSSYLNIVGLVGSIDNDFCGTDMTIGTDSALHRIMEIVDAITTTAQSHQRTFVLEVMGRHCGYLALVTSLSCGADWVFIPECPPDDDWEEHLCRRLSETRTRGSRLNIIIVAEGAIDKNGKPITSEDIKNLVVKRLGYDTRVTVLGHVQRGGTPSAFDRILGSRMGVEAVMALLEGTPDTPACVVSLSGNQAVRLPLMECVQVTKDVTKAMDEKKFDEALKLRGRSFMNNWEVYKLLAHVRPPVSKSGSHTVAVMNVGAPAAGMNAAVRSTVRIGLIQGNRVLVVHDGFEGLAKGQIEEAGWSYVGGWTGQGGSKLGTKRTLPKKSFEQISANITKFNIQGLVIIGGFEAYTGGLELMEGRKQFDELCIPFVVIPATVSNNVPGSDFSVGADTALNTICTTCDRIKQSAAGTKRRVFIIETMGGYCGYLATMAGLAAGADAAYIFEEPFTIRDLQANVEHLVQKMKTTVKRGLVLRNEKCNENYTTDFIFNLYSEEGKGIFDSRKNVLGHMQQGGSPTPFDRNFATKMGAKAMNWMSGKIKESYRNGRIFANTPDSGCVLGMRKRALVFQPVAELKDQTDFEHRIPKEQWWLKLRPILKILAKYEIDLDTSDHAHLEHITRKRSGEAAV

[10] = target: 14-3-3 protein eta (Homo sapiens) (UniProt Q04917); test: Binding affinity to YWHAH in human NCI-H358 cells at 1 uM by mass spectrometry based pull down assay
Sequence of 14-3-3 protein eta (Homo sapiens) (Q04917 whole entry): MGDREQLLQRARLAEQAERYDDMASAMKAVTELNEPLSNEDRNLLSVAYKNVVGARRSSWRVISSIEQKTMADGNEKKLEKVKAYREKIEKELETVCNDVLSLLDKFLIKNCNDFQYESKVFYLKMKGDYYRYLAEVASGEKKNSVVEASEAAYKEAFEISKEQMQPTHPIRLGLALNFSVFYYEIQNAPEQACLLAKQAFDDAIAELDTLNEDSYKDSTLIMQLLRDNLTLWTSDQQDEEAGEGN

[11] = target: T2, Mitogen-activated protein kinase kinase kinase 7 (Homo sapiens) (UniProt O43318); test: Binding affinity to MAP3K7 in human NCI-H358 cells at 1 uM by mass spectrometry based pull down assay
T2 sequence (whole entry): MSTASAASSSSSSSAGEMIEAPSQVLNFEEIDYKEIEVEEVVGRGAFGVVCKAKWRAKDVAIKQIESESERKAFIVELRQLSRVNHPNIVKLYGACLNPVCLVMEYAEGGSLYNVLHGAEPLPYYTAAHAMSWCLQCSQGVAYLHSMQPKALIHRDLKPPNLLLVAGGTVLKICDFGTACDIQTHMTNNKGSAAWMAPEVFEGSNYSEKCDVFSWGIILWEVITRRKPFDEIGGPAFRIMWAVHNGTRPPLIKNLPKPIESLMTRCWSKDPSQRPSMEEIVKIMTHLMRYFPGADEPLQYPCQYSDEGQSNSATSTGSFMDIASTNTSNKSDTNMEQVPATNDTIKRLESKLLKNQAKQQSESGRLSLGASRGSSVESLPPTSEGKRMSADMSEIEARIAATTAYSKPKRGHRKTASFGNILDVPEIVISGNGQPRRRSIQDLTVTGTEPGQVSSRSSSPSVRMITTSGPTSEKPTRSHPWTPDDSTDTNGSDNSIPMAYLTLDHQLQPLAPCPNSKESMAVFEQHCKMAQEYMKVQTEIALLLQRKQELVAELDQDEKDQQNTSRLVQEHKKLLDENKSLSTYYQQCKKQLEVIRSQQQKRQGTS

Activity [2]: Active
Activity [3]: Active
Activity [4]: Active
Activity [5]: Active
Activity [6]: Active
Activity [7]: Active
Activity [8]: Active
Activity [9]: Active
Activity [10]: Active
Activity [11]: Active
SMILES: C=CC(=O)Nc1ccccc1Nc1nc(Nc2ccc(N3CCN(CCOCCOCCOCCNC(=O)CCCC[C@@H]4SC[C@@H]5NC(=O)N[C@@H]54)CC3)cc2)ncc1Cl
Activity [1]: Active
